Laboratory results published in ChEMBL document CHEMBL4406803, “A- and D-Ring Structural Modifications of an Androsterone Derivative Inhibiting 17β-Hydroxysteroid Dehydrogenase Type 3: Chemical Synthesis and Structure-Activity Relationships” (J Med Chem, 2019).

Assays:
Assay type in all cases: functional
LAPC4 [1] = assay: Antiproliferative activity against human LAPC4 cells expressing androgen receptor assessed as inhibition of cell proliferation at 0.1 uM measured after 3 days by MTS assay relative to control; details: LAPC4, 72 h
LAPC4 [2] = assay: Antiproliferative activity against human LAPC4 cells expressing androgen receptor assessed as inhibition of cell proliferation at 1 uM measured after 3 days by MTS assay relative to control; details: LAPC4, 72 h
PC-3 [3] = assay: Antiproliferative activity against AR-deficient human PC3 cells assessed as reduction in cell proliferation at 1 uM measured after 3 days by MTS assay relative to control; design: scale not given: the % may be the effect or the level left
How it was run: (§1)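 Androgen-independent PC-3 cells were plated at 3,000 per well in triplicate in RPMI-1640 with 10% FBS. Compounds were added at 0.1, 0.5 and 1.0 µM from DMSO stock, with 0.05% DMSO in controls, and incubated 3 days. Growth was read by MTS (4 h, 490 nm) and expressed as % of non-treated control (100%).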

PC-3 [4] = assay: Antiproliferative activity against AR-deficient human PC3 cells assessed as reduction in cell proliferation at 0.5 uM measured after 3 days by MTS assay relative to control; design: scale not given: the % may be the effect or the level left; how it was run: as §1
PC-3 [5] = assay: Antiproliferative activity against AR-deficient human PC3 cells assessed as reduction in cell proliferation at 0.1 uM measured after 3 days by MTS assay relative to control; design: scale not given: the % may be the effect or the level left; how it was run: as §1
LAPC4 [6] = assay: Antiproliferative activity against human LAPC4 cells expressing androgen receptor assessed as inhibition of cell proliferation at 0.5 uM measured after 3 days by MTS assay relative to control; details: LAPC4, 72 h

## C#C[C@]1(O)CC[C@H]2[C@@H]3CCc4cc(OC)c(N5CCN(C(=O)[C@@H]6CCCN6C(=O)c6ccc7ccccc7n6)CC5)cc4[C@H]3CC[C@@]21C
LAPC4 [1]
  inhibition at 0.1 µM: 19%
LAPC4 [2]
  inhibition at 1 µM: 69%
PC-3 [3]
  Activity: 39%
PC-3 [4]
  Activity: 20%
PC-3 [5]
  Activity: 3%
LAPC4 [6]
  inhibition at 0.5 µM: 62%
